According to ChEMBL document CHEMBL1143333, “Amide derivatives of ethacrynic acid: synthesis and evaluation as antagonists of Wnt/beta-catenin signaling and CLL cell survival” (Bioorg Med Chem Lett, 2009):

How the values were obtained:
[1] = Inhibition of Wnt/beta-catenin signaling in human SW480 cells by fluorimetry
[2] = Cytotoxicity against human CLL cells after 48 hrs by MTT method; type: functional, cell-based
Procedure, shortened: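 Freshly isolated CLL cells plated at 2.5 × 10^5 per well and exposed to compounds for 48 h. MTT added at 1/10 volume of a 5 mg/mL stock, followed by overnight incubation at 37 °C before read-out of viability.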

Row | SMILES | IC50 [1] [µM] | EC50 [2] [µM]
1 | C=C(CC)C(=O)c1ccc(OCC(=O)Nc2cc(Cl)ccc2C(=O)O)c(Cl)c1Cl | 9.62 | 13.8
2 | C=C(CC)C(=O)c1ccc(OCC(=O)Nc2ccc(C(=O)NC(CCC(=O)OCC)C(=O)OCC)cc2)c(Cl)c1Cl (centres undefined) | 2.61 | 2.1
3 | C=C(CC)C(=O)c1ccc(OCC(=O)Nc2ccc(CC(=O)O)cc2)c(Cl)c1Cl | > 50 | 3.2
4 | C=C(CC)C(=O)c1ccc(OCC(=O)Nc2ccc(S(=O)(=O)O)cc2)c(Cl)c1Cl | > 50 | > 25
5 | C=C(CC)C(=O)c1ccc(OCC(=O)Nc2ccc(/C=C/C(=O)OCC)cc2)c(Cl)c1Cl | 3.79 | 1.7
6 | C=C(CC)C(=O)c1ccc(OCC(=O)Nc2ccc(/C=C/C(=O)O)cc2)c(Cl)c1Cl | 2.51 | 3
7 | C=C(CC)C(=O)c1ccc(OCC(=O)Nc2ccc3c(c2)C(=O)NC3=O)c(Cl)c1Cl | 4.88 | 2.5
8 | C=C(CC)C(=O)c1ccc(OCC(=O)NCCc2c[nH]c3ccccc23)c(Cl)c1Cl | 10.7 | 5.9
9 | C=C(CC)C(=O)c1ccc(OCC(=O)Nc2ccc(C(=O)O)cn2)c(Cl)c1Cl | > 50 | 14.9
10 | C=C(CC)C(=O)c1ccc(OCC(=O)NCO[N+](=O)[O-])c(Cl)c1Cl | > 50 | 4.1
11 | C=C(CC)C(=O)c1ccc(OCC(=O)Nc2ccc3c(C)cc(=O)oc3c2)c(Cl)c1Cl | 2.63 | 2.8
12 | C=C(CC)C(=O)c1ccc(OCC(=O)Nc2ccc(O)cc2)c(Cl)c1Cl | > 50 | 6.4
13 | C=C(CC)C(=O)c1ccc(OCC(=O)Nc2ccc(C(N)=O)cc2)c(Cl)c1Cl | 4.76 | 3.7
14 | C=C(CC)C(=O)c1ccc(OCC(=O)Nc2ccc(C(=O)O)cc2)c(Cl)c1Cl | 5.81 | 5
15 | C=C(CC)C(=O)c1ccc(OCC(=O)Nc2ccc(O)c(Cl)c2)c(Cl)c1Cl | 3.8 | 5.5
16 | C=C(CC)C(=O)c1ccc(OCC(=O)NCC2CCC(C(=O)O)CC2)c(Cl)c1Cl (centres undefined) | > 50 | 8
17 | C=C(CC)C(=O)c1ccc(OCC(=O)Nc2cccc(C(=O)O)c2)c(Cl)c1Cl | 5.85 | 20.6
18 | C=C(CC)C(=O)c1ccc(OCC(=O)Nc2ccc(C(=O)O)c(O)c2)c(Cl)c1Cl | > 50 | > 25
19 | C=C(CC)C(=O)c1ccc(OCC(=O)Nc2ccc(C(=O)OC)cc2)c(Cl)c1Cl | 11.4 | 4.1
20 | C=C(CC)C(=O)c1ccc(OCC(=O)Nc2ccc3c(c2)C(=O)c2ccccc2C3=O)c(Cl)c1Cl | 2.97 | 2.1
21 | C=C(CC)C(=O)c1ccc(OCC(=O)NCCCN2CCCC2=O)c(Cl)c1Cl | > 50 | 13.8

Row | SMILES | IC50 [1] [µM] | EC50 [2] [µM]
22 | C=C(CC)C(=O)c1ccc(OCC(=O)NC(CS)C(=O)OCC)c(Cl)c1Cl (centres undefined) | > 50 | 4.8
23 | C=C(CC)C(=O)c1ccc(OCC(=O)Nc2ccc(/C=C/C(=O)NO)cc2)c(Cl)c1Cl | 1.81 | 2.6
24 | C=C(CC)C(=O)c1ccc(OCC(=O)Nc2ccc(C#N)cc2)c(Cl)c1Cl | 6.84 | 7.8
25 | C=C(CC)C(=O)c1ccc(OCC(=O)Nc2ccc(Cl)c(C(=O)O)c2)c(Cl)c1Cl | > 50 | 15.9
26 | C=C(CC)C(=O)c1ccc(OCC(=O)NCCO)c(Cl)c1Cl | > 50 | > 25
27 | C=C(CC)C(=O)c1ccc(OCC(=O)Nc2ccc(C(C)=O)cc2)c(Cl)c1Cl | 5.06 | 3.9
28 | C=C(CC)C(=O)c1ccc(OCC(=O)Nc2nc(/C(=N\OC)C(=O)O)cs2)c(Cl)c1Cl | > 50 | > 25
29 | C=C(CC)C(=O)c1ccc(OCC(=O)Nc2nc3ccccc3s2)c(Cl)c1Cl | 4.86 | 1.5
30 | C=C(CC)C(=O)c1ccc(OCC(=O)NCCN2CCOCC2)c(Cl)c1Cl | > 50 | 6.4
31 | C=C(CC)C(=O)c1ccc(OCC(=O)Nc2ccc(Cc3ccc(N4C(=O)C5C6C=CC(C6)C5C4=O)cc3)cc2)c(Cl)c1Cl (centres undefined) | 2.93 | 1.8
32 | C=C(CC)C(=O)c1ccc(OCC(=O)Nc2ccc3cc(C(=O)O)ccc3c2)c(Cl)c1Cl | 2.93 | 3.7
33 | C=C(CC)C(=O)c1ccc(OCC(=O)Nc2ccc([C@]3(CC)CCC(=O)NC3=O)cc2)c(Cl)c1Cl | 4.42 | 2.8
34 | C=C(CC)C(=O)c1ccc(OCC(=O)NO)c(Cl)c1Cl | 9.89 | 4.5
35 | C=C(CC)C(=O)c1ccc(OCC(=O)Nc2ccc(O)c([N+](=O)[O-])c2)c(Cl)c1Cl | 4.23 | 7.4
36 | C=C(CC)C(=O)c1ccc(OCC(=O)Nc2ccc3c(c2)C(O)N=NC3O)c(Cl)c1Cl (centres undefined) | 6.58 | 8.5
37 | C=C(CC)C(=O)c1ccc(OCC(=O)Nc2ccc3nc[nH]c3c2)c(Cl)c1Cl | 3.62 | 3.2
38 | C=C(CC)C(=O)c1ccc(OCC(=O)Nc2cc(OC)c(OC)cc2C(=O)O)c(Cl)c1Cl | > 50 | 21.9
39 | C=C(CC)C(=O)c1ccc(OCC(=O)NC2CCN(CC(=O)OC)CC2)c(Cl)c1Cl | > 50 | 10.6
40 | C=C(CC)C(=O)c1ccc(OCC(=O)NCC(=O)O)c(Cl)c1Cl | > 50 | > 25
41 | CCC(C)C(=O)c1ccc(OCC(=O)O)c(Cl)c1Cl (centres undefined) | > 50 | > 25
42 | C=C(CC)C(=O)c1ccc(OCC(=O)O)c(Cl)c1Cl [ETHACRYNIC ACID] | 32.7 | 9.9
